# ChEMBL document CHEMBL4627320, “Discovery of CRBN E3 Ligase Modulator CC-92480 for the Treatment of Relapsed and Refractory Multiple Myeloma” (J Med Chem, 2020)
# Active and inactive are the calls of the source. The calls are words filed in the database; no cut-off is given here.
# Columns and labels:
# Homo sapiens [1] = organism: Homo sapiens; assay: (§1) Antiproliferative activity against lenalidomide-resistant human H929-R10-1 cells incubated for 5 days by CellTiter-Glo assay; assay type: functional
# Summary of the method: (§2)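 H929 R10-1 cells kept in log phase at 37°C, 5% CO₂, and plated at 5000 cells/well. Compounds were added as 10-point duplicate curves starting at 10µM with 1:3 dilutions, in 0.1% DMSO, final volume 40µl. Plates were incubated for 5 days. Viability was read by CellTiter-Glo luminescence after 1 h at room temperature in the dark. IC50 is the mean of ≥3 separate determinations.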
# Homo sapiens [2] = organism: Homo sapiens; assay: Induction of apoptosis in lenalidomide-resistant human H929-R10-1 cells assessed as caspase3 induction at 1 uM measured over 150 hrs by live cell imaging analysis; assay type: functional
# Summary of the method: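 Lenalidomide-refractory H929 R10-1 cells were treated at concentrations from 1 nM to 1 μM. Caspase-3 induction was quantified by live-cell imaging over 150 h.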
# [3] = as §1; assay type: functional; conditions: 120 h; summary of the method: as §2
# [4] = target: Protein cereblon/Zinc finger protein Aiolos (Homo sapiens, UniProt Q96SW2+Q9UKT9); assay: Induction of CRBN-mediated pLOC-ePL-tagged aiolos (unknown origin) degradation in human DF15 cells assessed as minimum protein remaining incubated for 4 hrs by luminescence based beta-galactosidase enzyme fragmentation complementation assay; assay type: cell-based
# [5] = target: Adrenergic receptor alpha-1 (Homo sapiens) (UniProt P35348+P25100+P35368); assay: Inhibition of adrenergic receptor alpha1 (unknown origin) at 10 uM relative to control; assay type: protein assay
# D(2) dopamine receptor [6] = target: T1, D(2) dopamine receptor (Homo sapiens, UniProt P14416); assay: Inhibition of D2S (unknown origin) at 10 uM relative to control
# [7] = Solubility of the compound; assay type: physicochemical
# PBMC = assay: Cytotoxicity against PBMC (unknown origin); assay type: cell-based
# [8] = AUC (0 to infinity) in monkey at 3 mg/kg, po; assay type: ADME, organism-based, Macaca mulatta; parameters: dose 3 mg/kg, route oral, time infinity; conditions: rhesus monkey, in vivo
# [9] = target: Protein cereblon/DNA damage-binding protein 1 (Homo sapiens, UniProt Q96SW2); assay: Displacement of Cy5-conjugated CELMoD from N-terminal 6-His tagged CRBN (1 to 442 residues) (unknown origin)/DDB1 (1 to 1140 residues) (unknown origin) incubated for 10 mins by FRET assay; assay type: protein assay
# [10] = Drug metabolism in assay cell medium assessed as compound racemization measured within 24 hrs; assay type: physicochemical
# Summary of the method: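 Compound held in the same cell medium used for the H929 R10-1 antiproliferation assay; enantiomer levels followed by chiral monitoring over 24 h.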
# [11] = Cmax in monkey at 3 mg/kg, po; assay type: ADME, organism-based, Macaca mulatta; parameters: dose 3 mg/kg, route oral; conditions: rhesus monkey, in vivo
# [12] = Cmax in Sprague-Dawley rat at 10 mg/kg, po; assay type: ADME, organism-based; parameters: dose 10 mg/kg, route oral; conditions: in vivo
# Summary of the method: (§3)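 Sprague-Dawley rats given 10 mg/kg orally as a suspension in 0.5% CMC / 0.25% Tween-80 / water; plasma exposure followed.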
# [13] = Drug metabolism in monkey assessed as compound racemization at 3 mg/kg, po relative to compound AUC; assay type: ADME, organism-based, Macaca mulatta; conditions: rhesus monkey, in vivo
# [14] = AUC (0 to infinity) in Sprague-Dawley rat at 10 mg/kg, po; assay type: ADME, organism-based; parameters: dose 10 mg/kg, route oral, time infinity; conditions: in vivo; summary of the method: as §3
# [15] = target: D(2) dopamine receptor (Rattus norvegicus) (UniProt P61169); assay: In vivo agonist activity at D2S in rat assessed as suppression of gut motility administered daily for 7 days; assay type: functional, organism-based
# D(2) dopamine receptor [16] = target: T1, D(2) dopamine receptor; assay: Agonist activity at D2S (unknown origin)
# [17] = Antitumor activity against human NCI-H929-1051 cells xenografted in CB17 SCID mouse assessed as reduction in tumor volume at 10 mg/kg, po qd for 21 days measured post last dose by caliper method relative to control; assay type: functional; parameters: scale not given: the % may be the effect or the level left
# Summary of the method: (§4)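 Female CB17 SCID mice, 6-8 weeks old, were inoculated subcutaneously with 10×10⁶ NCI-H929-1051 cells, which had been expanded in 10 μM lenalidomide. At about 150 mm³ the mice were randomized (n=8-10/group) and dosed orally once daily for 21 days, with a vehicle control group. Tumors were measured by caliper twice weekly and volume was taken as width²×length/2. Final volumes were taken after the last dose. Data are mean ± SEM.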
# Homo sapiens [18] = organism: Homo sapiens; assay: Induction of apoptosis in lenalidomide-resistant human H929-R10-1 cells assessed as p27 stabilization at 1 to 100 nM after 72 hrs by Western blot analysis; assay type: functional
# Summary of the method: (§5)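 H929 R10-1 cells treated with DMSO or compound (1–100 nM) for 72 h, washed in PBS, lysed in NP-40/Tris pH 8 buffer with protease and phosphatase inhibitors; clarified lysates immunoblotted for p27, cleaved caspase-1, -3, -7 and cleaved PARP, with β-tubulin, using fluorescent secondary antibodies.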
# [19] = Tmax in Sprague-Dawley rat at 10 mg/kg, po; assay type: ADME, organism-based; conditions: in vivo; summary of the method: as §3
# [20] = Antitumor activity against human NCI-H929-1051 cells xenografted in CB17 SCID mouse assessed as reduction in tumor volume at 1 mg/kg, po qd for 21 days measured post last dose by caliper method relative to control; assay type: functional; parameters: scale not given: the % may be the effect or the level left; summary of the method: as §4
# [21] = Metabolic stability in human liver S9 fraction assessed as parent compound remaining after 60 mins; assay type: ADME, subcellular; conditions: read-out: Stability
# Summary of the method: (§6)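 Compound incubated with human or rat liver S9 fraction; percent parent remaining at 60 min.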
# [22] = Metabolic stability in rat liver S9 fraction assessed as parent compound remaining after 60 mins; assay type: ADME, subcellular; conditions: read-out: Stability; summary of the method: as §6
# Homo sapiens [23] = organism: Homo sapiens; assay: Induction of apoptosis in lenalidomide-resistant human H929-R10-1 cells assessed as caspase3 induction at 1 nM measured over 150 hrs by live cell imaging analysis; assay type: functional
# Summary of the method: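 Lenalidomide-refractory H929 R10-1 cells treated at 1 nM to 1 μM; caspase-3 induction quantified by live cell imaging over 150 h.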
# Homo sapiens [24] = organism: Homo sapiens; assay: Induction of apoptosis in lenalidomide-resistant human H929-R10-1 cells assessed as increase in cleaved caspase7 level at 1 to 100 nM after 72 hrs by Western blot analysis; assay type: functional; summary of the method: as §5
# Homo sapiens [25] = organism: Homo sapiens; assay: Induction of apoptosis in lenalidomide-resistant human H929-R10-1 cells assessed as increase in cleaved caspase1 level at 1 to 100 nM after 72 hrs by Western blot analysis; assay type: functional; summary of the method: as §5
# [26] = Clearance in Sprague-Dawley rat at 2 mg/kg, iv; assay type: ADME, organism-based; conditions: in vivo
# Homo sapiens [27] = organism: Homo sapiens; assay: Induction of apoptosis in lenalidomide-resistant human H929-R10-1 cells assessed as increase in cleaved caspase3 level at 1 to 100 nM after 72 hrs by Western blot analysis; assay type: functional; summary of the method: as §5
# [28] = Efflux ratio of permeability across apical to basolateral side in human Caco2 cells; assay type: ADME, cell-based; conditions: Caco-2
# [29] = Antitumor activity against human NCI-H929-1051 cells xenografted in CB17 SCID mouse assessed as reduction in tumor volume at 3 mg/kg, po qd for 21 days measured post last dose by caliper method relative to control; assay type: functional; parameters: scale not given: the % may be the effect or the level left; summary of the method: as §4
# [30] = Oral bioavailability in Sprague-Dawley rat at 10 mg/kg; assay type: ADME, organism-based; conditions: in vivo; summary of the method: as §3
# [31] = Solubility of the compound at pH 5; assay type: physicochemical; conditions: buffer
# Homo sapiens [32] = organism: Homo sapiens; assay: Induction of apoptosis in lenalidomide-resistant human H929-R10-1 cells assessed as increase in cleaved PARP level after 72 hrs by Western blot analysis; assay type: functional; summary of the method: as §5
# [33] = target: Protein cereblon/Eukaryotic peptide chain release factor GTP-binding subunit ERF3A (Homo sapiens, UniProt P15170+Q96SW2); assay: Induction of CRBN-mediated pLOC-ePL-tagged GSPT1 (unknown origin) degradation in human DF15 cells assessed as minimum protein remaining incubated for 4 hrs by luminescence based beta-galactosidase enzyme fragmentation complementation assay; assay type: cell-based
smiles,measurement,setting,value
Nc1cccc2c1CN(C1CCC(=O)NC1=O)C2=O (centres undefined),Activity,Homo sapiens [1],inactive
same,Activity,Homo sapiens [2],Active
O=C1CCC(N2Cc3c(OCc4ccc(C(=O)N5CCN(c6ccc(F)cc6F)CC5)cc4)cccc3C2=O)C(=O)N1 (centres undefined),IC50,[3],4.9 nM
same,EC50,[4],0.1 nM
same,inhibition,[5],70.3%
same,inhibition,D(2) dopamine receptor [6],0.4%
same,solubility,[7],< 7 µg/mL
Cc1ccc(NC(=O)NCc2ccc3c(c2)CN(C2CCC(=O)NC2=O)C3=O)cc1Cl (centres undefined),Activity,Homo sapiens [1],Active
same,IC50,PBMC,> 5000 nM
O=C1CCC(N2Cc3c(OCc4ccc(C(=O)N5CCN(c6ccc(Cl)cc6Cl)CC5)cc4)cccc3C2=O)C(=O)N1 (centres undefined),IC50,[3],3.3 nM
same,EC50,[4],0.1 nM
same,inhibition,[5],74.1%
same,inhibition,D(2) dopamine receptor [6],5.6%
same,solubility,[7],< 7 µg/mL
N#Cc1ccc(N2CCN(Cc3ccc(COc4cccc5c4CN([C@@H]4CCC(=O)NC4=O)C5=O)cc3)CC2)c(F)c1,AUC(0-inf),[8],0.1 µM·h
same,IC50,[9],4510 nM
same,Drug metabolism,[10],Metabolite_Detected
same,Cmax,[11],16 nM
same,Cmax,[12],60 nM
same,Drug metabolism,[13],< 9%
same,AUC(0-inf),[14],0.5 µM·h
N#Cc1ccc(N2CCN(Cc3ccc(COc4cccc5c4CN(C4CCC(=O)NC4=O)C5=O)cc3)CC2)c(F)c1 (centres undefined),IC50,[3],1.7 nM
same,EC50,[4],0.1 nM
same,inhibition,[5],67%
same,inhibition,D(2) dopamine receptor [6],54.5%
same,Activity,[15],inactive
same,EC50,D(2) dopamine receptor [16],> 10000 nM
O=C1CCC(N2Cc3c(OCc4ccc(C(=O)N5CCN(c6ccc(Cl)cc6)CC5)cc4)cccc3C2=O)C(=O)N1 (centres undefined),IC50,[3],6.2 nM
same,EC50,[4],0.1 nM
same,inhibition,[5],33.7%
same,inhibition,D(2) dopamine receptor [6],7.9%
same,solubility,[7],< 7 µg/mL
N#Cc1ccc(N2CCN(Cc3ccc(COc4cccc5c4CN([C@H]4CCC(=O)NC4=O)C5=O)cc3)CC2)c(F)c1 [MEZIGDOMIDE],AUC(0-inf),[8],1.1 µM·h
same,IC50,[9],30 nM
same,Drug metabolism,[10],Metabolite_Detected
same,Cmax,[11],220 nM
same,Activity,[17],85.7%
same,Activity,Homo sapiens [18],Active
same,Tmax,[19],48 min
same,Activity,[20],75.3%
same,remaining at 1 h,[21],99%
same,remaining at 1 h,[22],100%
same,Activity,Homo sapiens [23],Active
same,Activity,Homo sapiens [24],Active
same,Activity,Homo sapiens [25],Active
same,clearance,[26],6.8 mL/min/kg
same,Activity,Homo sapiens [27],Active
same,Cmax,[12],3200 nM
same,efflux ratio,[28],1
same,Activity,[29],83.8%
same,bioavailability,[30],38%
same,solubility,[31],90 µg/mL
same,Activity,Homo sapiens [32],Active
same,AUC(0-inf),[14],16.4 µM·h
O=C1CC[C@@H](N2Cc3c(OCc4ccc(CN5CCN(c6ccc(F)cc6F)CC5)cc4)cccc3C2=O)C(=O)N1,IC50,[3],4.3 nM
same,IC50,[9],1160 nM
same,Drug metabolism,[10],Metabolite_Detected
same,EC50,[4],0.5 nM
Nc1cccc2c1C(=O)N(C1CCC(=O)NC1=O)C2=O (centres undefined),Activity,Homo sapiens [1],inactive
same,Activity,Homo sapiens [18],inactive
same,Activity,Homo sapiens [24],inactive
same,Activity,Homo sapiens [25],inactive
same,Activity,Homo sapiens [27],inactive
same,Activity,Homo sapiens [2],Active
same,Activity,Homo sapiens [32],inactive
O=C1CCC(N2Cc3c(OCc4ccc(CN5CCN(c6ccc(F)cc6F)CC5)cc4)cccc3C2=O)C(=O)N1 (racemic),IC50,[3],1.7 nM
same,IC50,[9],55.1 to 502 nM
same,EC50,[33],> 10000 nM
same,Activity,PBMC,Non-Toxic
same,EC50,[4],0.1 nM
same,inhibition,[5],102%
same,inhibition,D(2) dopamine receptor [6],99.1%
same,Activity,[15],Active
same,EC50,D(2) dopamine receptor [16],16 nM
